Source: ChEMBL document CHEMBL1140412, “F-18 stilbenes as PET imaging agents for detecting beta-amyloid plaques in the brain” (J Med Chem, 2005)
One block for each compound: values may come before it.

Legend:
[1] = biological target: Amyloid-beta precursor protein (Homo sapiens, UniProt P05067); experiment: Inhibition constant for I-125-IMPY binding to amyloid plaques in Alzheimers disease brain homogenates; type: tissue-based
In short: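 Competition binding in pooled postmortem AD cortical homogenates (dissected gray/white matter, ~100 mg wet tissue/ml PBS pH 7.4; 20-50 μg per tube). [¹²⁵I]IMPY at 0.04-0.06 nM; inhibitors 10^-5-10^-10 M in PBS with 0.1% BSA. Nonspecific binding with 600 nM IMPY. Incubated 2 hr at 37°C, GF/B filtration, PBS washes, gamma counting. Ki from nonlinear regression.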

[2] = Biodistribution in ICR mouse bone 1 hr after iv injection of [18F]-compound in 0.1% bovine serum albumin solution, n = 3; type: ADME, organism-based, Bone element; settings: in vivo
In short: (§1)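 Male ICR mice (22-25 g) under isoflurane anesthesia received 0.15 mL of 0.1% BSA solution containing 5-10 μCi [¹⁸F]tracer by tail-vein injection; n = 3 per time point. Killed by cervical dislocation, organs removed, weighed and gamma-counted. %dose/g derived from sample counts vs. diluted initial dose; blood total activity assumed as 7% of body weight. Mean ± SD.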

[3] = Biodistribution in ICR mouse bone 2 hr after iv injection of [18F]-compound in 0.1% bovine serum albumin solution, n = 3; type: ADME, organism-based, Bone element; settings: in vivo; in short: as §1
[4] = Biodistribution in ICR mouse lung 1 hr after iv injection of [18F]-compound in 0.1% bovine serum albumin solution, n = 3; type: ADME, organism-based; settings: in vivo; in short: as §1
[5] = Biodistribution in ICR mouse lung 2 hr after iv injection of [18F]-compound in 0.1% bovine serum albumin solution, n = 3; type: ADME, organism-based; settings: in vivo; in short: as §1
[6] = Biodistribution in ICR mouse skin 1 hr after iv injection of [18F]-compound in 0.1% bovine serum albumin solution, n = 3; type: ADME, organism-based, Zone of skin; settings: in vivo; in short: as §1
[7] = Biodistribution in ICR mouse skin 2 hr after iv injection of [18F]-compound in 0.1% bovine serum albumin solution, n = 3; type: ADME, organism-based, Zone of skin; settings: in vivo; in short: as §1
[8] = Biodistribution in ICR mouse blood 1 hr after iv injection of [18F]-compound in 0.1% bovine serum albumin solution, n = 3; type: ADME, organism-based; settings: in vivo; in short: as §1
[9] = Biodistribution in ICR mouse blood 2 hr after iv injection of [18F]-compound in 0.1% bovine serum albumin solution, n = 3; type: ADME, organism-based; settings: in vivo; in short: as §1
[10] = Biodistribution in ICR mouse brain 1 hr after iv injection of [18F]-compound in 0.1% bovine serum albumin solution, n = 3; type: ADME, organism-based; settings: in vivo; in short: as §1
[11] = Biodistribution in ICR mouse brain 2 hr after iv injection of [18F]-compound in 0.1% bovine serum albumin solution, n = 3; type: ADME, organism-based; settings: in vivo; in short: as §1
[12] = Biodistribution in ICR mouse heart 1 hr after iv injection of [18F]-compound in 0.1% bovine serum albumin solution, n = 3; type: ADME, organism-based; settings: in vivo; in short: as §1
[13] = Biodistribution in ICR mouse heart 2 hr after iv injection of [18F]-compound in 0.1% bovine serum albumin solution, n = 3; type: ADME, organism-based; settings: in vivo; in short: as §1
[14] = Biodistribution in ICR mouse liver 1 hr after iv injection of [18F]-compound in 0.1% bovine serum albumin solution, n = 3; type: ADME, organism-based; settings: in vivo; in short: as §1
[15] = Biodistribution in ICR mouse liver 2 hr after iv injection of [18F]-compound in 0.1% bovine serum albumin solution, n = 3; type: ADME, organism-based; settings: in vivo; in short: as §1
[16] = Biodistribution in ICR mouse kidney 1 hr after iv injection of [18F]-compound in 0.1% bovine serum albumin solution, n = 3; type: ADME, organism-based; settings: in vivo; in short: as §1
[17] = Biodistribution in ICR mouse kidney 2 hr after iv injection of [18F]-compound in 0.1% bovine serum albumin solution, n = 3; type: ADME, organism-based; settings: in vivo; in short: as §1
[18] = Biodistribution in ICR mouse muscle 1 hr after iv injection of [18F]-compound in 0.1% bovine serum albumin solution, n = 3; type: ADME, organism-based, Muscle tissue; settings: in vivo; in short: as §1
[19] = Biodistribution in ICR mouse muscle 2 hr after iv injection of [18F]-compound in 0.1% bovine serum albumin solution, n = 3; type: ADME, organism-based, Muscle tissue; settings: in vivo; in short: as §1
[20] = Biodistribution in ICR mouse spleen 1 hr after iv injection of [18F]-compound in 0.1% bovine serum albumin solution, n = 3; type: ADME, organism-based; settings: in vivo; in short: as §1
[21] = Biodistribution in ICR mouse spleen 2 hr after iv injection of [18F]-compound in 0.1% bovine serum albumin solution, n = 3; type: ADME, organism-based; settings: in vivo; in short: as §1
[22] = Biodistribution in ICR mouse bone 2 min. after iv injection of [18F]-compound in 0.1% bovine serum albumin solution, n = 3; type: ADME, organism-based, Bone element; settings: in vivo; in short: as §1
[23] = Biodistribution in ICR mouse lung 2 min. after iv injection of [18F]-compound in 0.1% bovine serum albumin solution, n = 3; type: ADME, organism-based; settings: in vivo; in short: as §1
[24] = Biodistribution in ICR mouse skin 2 min. after iv injection of [18F]-compound in 0.1% bovine serum albumin solution, n = 3; type: ADME, organism-based, Zone of skin; settings: in vivo; in short: as §1
[25] = Biodistribution in ICR mouse blood 2 min. after iv injection of [18F]-compound in 0.1% bovine serum albumin solution, n = 3; type: ADME, organism-based; settings: in vivo; in short: as §1
[26] = Biodistribution in ICR mouse lung 30 min. after iv injection of [18F]-compound in 0.1% bovine serum albumin solution, n = 3; type: ADME, organism-based; settings: in vivo, 0.5 h; in short: as §1
[27] = Biodistribution in ICR mouse skin 30 min. after iv injection of [18F]-compound in 0.1% bovine serum albumin solution, n = 3; type: ADME, organism-based, Zone of skin; settings: in vivo, 0.5 h; in short: as §1
[28] = Biodistribution in ICR mouse blood 30 min. after iv injection of [18F]-compound in 0.1% bovine serum albumin solution, n = 3; type: ADME, organism-based; settings: in vivo, 0.5 h; in short: as §1
[29] = Biodistribution in ICR mouse brain 30 min. after iv injection of [18F]-compound in 0.1% bovine serum albumin solution, n = 3; type: ADME, organism-based; settings: in vivo, 0.5 h; in short: as §1
[30] = Biodistribution in ICR mouse heart 30 min. after iv injection of [18F]-compound in 0.1% bovine serum albumin solution, n = 3; type: ADME, organism-based; settings: in vivo, 0.5 h; in short: as §1
[31] = Biodistribution in ICR mouse kidney 2 min. after iv injection of [18F]-compound in 0.1% bovine serum albumin solution, n = 3; type: ADME, organism-based; settings: in vivo; in short: as §1
[32] = Biodistribution in ICR mouse liver 30 min. after iv injection of [18F]-compound in 0.1% bovine serum albumin solution, n = 3; type: ADME, organism-based; settings: in vivo, 0.5 h; in short: as §1
[33] = Biodistribution in ICR mouse muscle 2 min. after iv injection of [18F]-compound in 0.1% bovine serum albumin solution, n = 3; type: ADME, organism-based, Muscle tissue; settings: in vivo; in short: as §1
[34] = Biodistribution in ICR mouse spleen 2 min. after iv injection of [18F]-compound in 0.1% bovine serum albumin solution, n = 3; type: ADME, organism-based; settings: in vivo; in short: as §1
[35] = Biodistribution in ICR mouse kidney 30 min. after iv injection of [18F]-compound in 0.1% bovine serum albumin solution, n = 3; type: ADME, organism-based; settings: in vivo, 0.5 h; in short: as §1
[36] = Biodistribution in ICR mouse muscle 30 min. after iv injection of [18F]-compound in 0.1% bovine serum albumin solution, n = 3; type: ADME, organism-based, Muscle tissue; settings: in vivo, 0.5 h; in short: as §1
[37] = Biodistribution in ICR mouse spleen 30 min. after iv injection of [18F]-compound in 0.1% bovine serum albumin solution, n = 3; type: ADME, organism-based; settings: in vivo, 0.5 h; in short: as §1
[38] = Biodistribution in ICR mouse bone 30 min. after iv injection of [18F]-compound in 0.1% bovine serum albumin solution, n = 3; type: ADME, organism-based, Bone element; settings: in vivo, 0.5 h; in short: as §1
[39] = Biodistribution in ICR mouse brain 2 min. after iv injection of [18F]-compound in 0.1% bovine serum albumin solution, n = 3; type: ADME, organism-based; settings: in vivo; in short: as §1
[40] = Biodistribution in ICR mouse heart 2 min. after iv injection of [18F]-compound in 0.1% bovine serum albumin solution, n = 3; type: ADME, organism-based; settings: in vivo; in short: as §1
[41] = Biodistribution in ICR mouse liver 2 min. after iv injection of [18F]-compound in 0.1% bovine serum albumin solution, n = 3; type: ADME, organism-based; settings: in vivo; in short: as §1

Chain of Amyloid-beta precursor protein (P05067 whole entry): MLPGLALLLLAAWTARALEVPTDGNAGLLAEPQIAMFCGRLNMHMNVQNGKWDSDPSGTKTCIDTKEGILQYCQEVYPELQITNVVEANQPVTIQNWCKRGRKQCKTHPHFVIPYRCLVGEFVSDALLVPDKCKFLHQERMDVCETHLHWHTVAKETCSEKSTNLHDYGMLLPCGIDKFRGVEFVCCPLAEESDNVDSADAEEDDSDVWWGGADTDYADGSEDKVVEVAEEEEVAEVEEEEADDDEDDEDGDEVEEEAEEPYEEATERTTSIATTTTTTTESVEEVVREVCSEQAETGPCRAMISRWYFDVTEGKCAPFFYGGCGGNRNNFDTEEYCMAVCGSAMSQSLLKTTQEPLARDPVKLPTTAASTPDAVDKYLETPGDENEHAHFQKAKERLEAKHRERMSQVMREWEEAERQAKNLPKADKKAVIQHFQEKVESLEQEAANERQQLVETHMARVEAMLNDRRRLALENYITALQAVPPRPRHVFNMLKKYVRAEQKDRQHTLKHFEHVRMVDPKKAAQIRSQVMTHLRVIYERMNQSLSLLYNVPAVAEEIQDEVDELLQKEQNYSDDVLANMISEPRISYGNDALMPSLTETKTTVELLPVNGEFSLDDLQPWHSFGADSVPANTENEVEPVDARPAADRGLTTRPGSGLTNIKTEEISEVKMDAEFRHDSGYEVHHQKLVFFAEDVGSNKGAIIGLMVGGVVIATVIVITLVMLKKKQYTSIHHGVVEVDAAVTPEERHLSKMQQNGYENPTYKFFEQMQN

Ki [1]: 32.5 nM
SMILES: CNc1ccc(/C=C/c2ccc(OCC(CO)CO)cc2)cc1

Ki [1]: 15 nM
SMILES: Nc1ccc(/C=C/c2ccc(OCC(CO)CF)cc2)cc1 (stereo not given)

Ki [1]: 1.1 nM
SMILES: CN(C)c1ccc(/C=C/c2ccc(O)cc2)cc1

Ki [1]: 59 nM
SMILES: CN(C)c1ccc(/C=C/c2ccc(OCC3COC(C)(C)OC3)cc2)cc1

Biodistribution [2]: 5.3 %Dose/g
Biodistribution [3]: 7.76 %Dose/g
Biodistribution [4]: 7.51 %Dose/g
Biodistribution [5]: 4.15 %Dose/g
Biodistribution [6]: 1.22 %Dose/g
Ki [1]: 5 nM
Biodistribution [7]: 0.57 %Dose/g
Biodistribution [8]: 1.82 %Dose/g
Biodistribution [9]: 0.78 %Dose/g
Biodistribution [10]: 0.72 %Dose/g
Biodistribution [11]: 0.31 %Dose/g
Biodistribution [12]: 1.54 %Dose/g
Biodistribution [13]: 0.65 %Dose/g
Biodistribution [14]: 14.58 %Dose/g
Biodistribution [15]: 8.14 %Dose/g
Biodistribution [16]: 3.06 %Dose/g
Biodistribution [17]: 1.5 %Dose/g
Biodistribution [18]: 0.85 %Dose/g
Biodistribution [19]: 0.41 %Dose/g
Biodistribution [20]: 1.37 %Dose/g
Biodistribution [21]: 1.22 %Dose/g
Biodistribution [22]: 1.53 %Dose/g
Biodistribution [23]: 26.13 %Dose/g
Biodistribution [24]: 0.92 %Dose/g
Biodistribution [25]: 2.6 %Dose/g
Biodistribution [26]: 8.9 %Dose/g
Biodistribution [27]: 1.49 %Dose/g
Biodistribution [28]: 2.47 %Dose/g
Biodistribution [29]: 1.7 %Dose/g
Biodistribution [30]: 2.06 %Dose/g
Biodistribution [31]: 11.7 %Dose/g
Biodistribution [32]: 19.6 %Dose/g
Biodistribution [33]: 0.74 %Dose/g
Biodistribution [34]: 5.01 %Dose/g
Biodistribution [35]: 4.13 %Dose/g
Biodistribution [36]: 1.31 %Dose/g
Biodistribution [37]: 2.41 %Dose/g
Biodistribution [38]: 2.13 %Dose/g
Biodistribution [39]: 9.75 %Dose/g
Biodistribution [40]: 7.49 %Dose/g
Biodistribution [41]: 20.61 %Dose/g
SMILES: CNc1ccc(/C=C/c2ccc(OCC(CO)C[18F])cc2)cc1 (stereo not given)
